Published values pooled from the literature.
Compare with care: the assays were run in different laboratories.
CDK7 with cyclin H: Cyclin-dependent kinase 7, with cyclin H (CDK7, Homo sapiens, UniProt P50613)
CDK7: Cyclin-dependent kinase 7 (CDK7, Homo sapiens, UniProt P50613)

| Structure (SMILES) | target | read-out | mode | technique | tested at | measurement | result |
| --- | --- | --- | --- | --- | --- | --- | --- |
| Cc1sc(C(=O)NC2COC2)cc1-n1cc(NC(=O)Nc2c(F)cccc2Cl)cn1 | CDK7 with cyclin H | enzyme activity | inhibitor | – | 10 µM | remaining activity | 103% |
| O=C(NCc1ncc(C(F)(F)F)cc1Cl)c1ccc2c(c1)C1(CCS(=O)(=O)CC1)[C@@H](C1CC1)N2S(=O)(=O)c1ccc(F)cc1 | CDK7 | cell-free assay | – | competition with immobilised ligand | 1 µM | remaining binding | 56% |
| Cc1cc(NC(=O)c2cccc3cc(-c4cccc5[nH]nc(N)c45)ccc23)ccc1F | CDK7 | enzyme activity | inhibitor | – | 0.1 µM | activity vs control | 117% |
| COc1cc2ncnc(Nc3ccc(F)c(Cl)c3)c2cc1OCCCN1CCOCC1 | CDK7 with cyclin H | cell-free assay | – | – | 0.5 µM | remaining signal | 105% |
| CO[C@@H](C)c1c(Nc2ccc([C@H](N(C)C(=O)C3CCS(=O)(=O)CC3)C(F)(F)F)cc2)cnc2cc(Cl)nn12 | CDK7 | cell-free assay | – | competition with immobilised ligand | 1 µM | remaining binding | 100% |
| O=C(Nc1cnn(-c2csc(C(=O)NC3COC3)c2)c1)Nc1ccccc1Cl | CDK7 with cyclin H | enzyme activity | inhibitor | – | 5 µM | remaining activity | 99.7% |
| CCN(CC)c1ccc(C2=NNC(=O)CC2C)cc1[N+](=O)[O-] (stereo not drawn) | CDK7 | enzyme activity | inhibitor | – | 10 µM | remaining activity | 96% |
| CC(C)(O)[C@H]1CC[C@H](Nc2ccc3ncc(-c4cccc(C(F)(F)F)c4)n3n2)CC1 | CDK7 with cyclin H | enzyme activity | inhibitor | – | 1 µM | remaining activity | 96.6% |
| CC(C)c1ccc(NC(=O)c2cccs2)c(-c2nc3ccccc3[nH]c2=O)c1 | CDK7 | enzyme activity | inhibitor | – | 1 µM | activity vs control | 85% |
| Cn1cnc(Br)c1C1=CN(c2ncnc3[nH]cnc23)CCS1 | CDK7 | enzyme activity | inhibitor | radiometric | 2 µM | inhibition | 44.3% |
| CCCCCC[C@@H](C)/C=C(C)/C=C/C(=O)N[C@H]1CC2(O[C@H]1O)[C@@H]1O[C@@H]1C(=O)[C@@H]1O[C@@H]12 (stereo partly drawn) | CDK7 with cyclin H | enzyme activity | inhibitor | ADP detection | 10 µM | inhibition | -18.5% |
| C[C@H](c1ccc(F)cc1)N(Cc1cccc(C(=O)O)c1)C(=O)c1cnc2ccccc2c1 | CDK7 | cell-free assay | – | competition with immobilised ligand | 1 µM | remaining binding | 100% |
| O=c1cc(-c2ccccc2)oc2ccccc12 | CDK7 with cyclin H | enzyme activity | inhibitor | ADP detection | 10 µM | inhibition | 41.7% |
| Cc1nc(Cc2cccc(C(F)(F)F)c2)sc1-c1ccc(C(N)=O)nc1 | CDK7 | cell-free assay | – | competition with immobilised ligand | 1 µM | remaining binding | 90% |
| CCCCNc1ncc2c(-c3ccc(F)cc3)nn(C[C@H]3CC[C@H](N)CC3)c2n1 | CDK7 | target engagement in cells | inhibitor | chemoproteomics | 20 mM | inhibition | 31.5% |
| COc1cc(Nc2c(C#N)cnc3cc(OCCCN4CCN(C)CC4)c(OC)cc23)c(Cl)cc1Cl | CDK7 with cyclin H | cell-free assay | – | – | 0.5 µM | remaining signal | 113% |
| CNC(=O)c1ccc(Nc2ncc(C(F)(F)F)c(NCc3nccnc3N(C)S(C)(=O)=O)n2)cc1 | CDK7 | cell-free assay | – | competition with immobilised ligand | 0.1 µM | remaining binding | 59% |
| CC(C)(C)c1nc(-c2cccc(NS(=O)(=O)c3c(F)cccc3F)c2F)c(-c2ccnc(N)n2)s1 | CDK7 with cyclin H | enzyme activity | inhibitor | radiometric | 1 µM | remaining activity | 109% |
| COc1cc2oc(-c3ccccc3)cc(=O)c2c(OC)c1OC | CDK7 with cyclin H | enzyme activity | inhibitor | ADP detection | 10 µM | inhibition | 22.4% |
| Cc1ccc(C(=O)NCc2ccsc2)cc1C#Cc1cn(C(C)C)c2ncnc(N)c12 | CDK7 | enzyme activity | inhibitor | – | 1 µM | activity vs control | 94% |
| Cn1cc2c3ccccc3nc-2c2ccccc21 | CDK7 with cyclin H | enzyme activity | inhibitor | ADP detection | 10 µM | inhibition | 38.3% |
| CNC(=O)c1cc(Oc2ccc(NC(=O)Nc3ccc(Cl)c(C(F)(F)F)c3)cc2)ccn1 | CDK7 with cyclin H | enzyme activity | inhibitor | – | 0.3 µM | inhibition | -3% |
| COc1c(-c2ccccc2)oc2c(ccc3occc32)c1=O | CDK7 with cyclin H | enzyme activity | inhibitor | ADP detection | 10 µM | inhibition | -0.1% |
| CCN(CC)CCNC(=O)c1c(C)[nH]c(/C=C2\C(=O)Nc3ccc(F)cc32)c1C | CDK7 with cyclin H | cell-free assay | – | – | 0.5 µM | remaining signal | 73.4% |
| O=C1C[C@@H](c2ccc(O)cc2)Oc2cc(O)cc(O)c21 | CDK7 with cyclin H | enzyme activity | inhibitor | ADP detection | 10 µM | inhibition | 3.7% |
| C[C@H](c1ccnc(Nc2nc3ccc(-c4cc(N(C)C)ncn4)cc3[nH]2)c1)N1CCN(C(=O)CC(F)(F)F)CC1 | CDK7 | cell-free assay | – | competition with immobilised ligand | 0.1 µM | remaining binding | 93% |
| O=c1cc(-c2ccccc2)oc2cc(O)cc(O)c12 | CDK7 with cyclin H | enzyme activity | inhibitor | ADP detection | 10 µM | inhibition | 58.8% |
| CN(C)C(=O)Cn1cc(-c2nc([C@@](C)(c3ccc(-c4cnc(N)nc4)cc3)C3CC3)no2)cn1 | CDK7 | cell-free assay | – | competition with immobilised ligand | 1 µM | remaining binding | 59% |
| COc1ccc(-c2coc3cc(O)cc(O)c3c2=O)cc1 | CDK7 with cyclin H | enzyme activity | inhibitor | ADP detection | 10 µM | inhibition | 41.3% |
| CN(c1ccnc(CNc2nc(Nc3ccc4c(c3)CC(=O)N4)ncc2C(F)(F)F)n1)S(C)(=O)=O | CDK7 | cell-free assay | – | competition with immobilised ligand | 1 µM | remaining binding | 3.5% |
